Source: ChEMBL document CHEMBL1156914, “Novel inhibitors of dengue virus methyltransferase: discovery by in vitro-driven virtual screening on a desktop computer grid” (J Med Chem, 2010)

What was measured:
[1] = target: T1, Genome polyprotein (dengue virus type 2, UniProt P12823); assay: Inhibition of Dengue virus type 2 NS5 RNA methyltransferase RNA site with 0.1 % TX100
In short: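 Detergent-sensitivity variant of the SPA methyl-transfer assay: 0.1% Triton X-100 added to the reaction mix. Otherwise 25 nM DENV2 MTase, 40 nM biotinylated RNA, 20 min room-temperature preincubation, 0.56 μM [3H]AdoMet. Counts read after bead stop. Duplicate wells.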

[2] = target: T1, Genome polyprotein; assay: Inhibition of Dengue virus type 2 NS5 RNA methyltransferase RNA site
[3] = Cytotoxicity against human A549 cells after 48 hrs; type: cell-based
[4] = system: dengue virus type 2; assay: Antiviral activity against Dengue virus type 2 infected in human A549 cells assessed as decrease in viral E protein production by cell-based flavivirus immunodetection assay; type: functional, organism-based
[5] = target: T1, Genome polyprotein; assay: Inhibition of Dengue virus type 2 NS5 RNA methyltransferase SAM site
[6] = target: T1, Genome polyprotein; assay: Inhibition of Dengue virus type 2 NS5 RNA methyltransferase SAM site with 0.1 % TX100
[7] = target: T1, Genome polyprotein; assay: Inhibition of Dengue virus type 2 NS5 RNA methyltransferase by spin-down assay
[8] = target: T1, Genome polyprotein; assay: Inhibition of Dengue virus type 2 NS5 RNA methyltransferase at 80 nM enzyme concentration
[9] = target: T1, Genome polyprotein; assay: Inhibition of Dengue virus type 2 NS5 RNA methyltransferase at 8 nM enzyme concentration

T1 sequence (P12823 2489-3388 limits assumed): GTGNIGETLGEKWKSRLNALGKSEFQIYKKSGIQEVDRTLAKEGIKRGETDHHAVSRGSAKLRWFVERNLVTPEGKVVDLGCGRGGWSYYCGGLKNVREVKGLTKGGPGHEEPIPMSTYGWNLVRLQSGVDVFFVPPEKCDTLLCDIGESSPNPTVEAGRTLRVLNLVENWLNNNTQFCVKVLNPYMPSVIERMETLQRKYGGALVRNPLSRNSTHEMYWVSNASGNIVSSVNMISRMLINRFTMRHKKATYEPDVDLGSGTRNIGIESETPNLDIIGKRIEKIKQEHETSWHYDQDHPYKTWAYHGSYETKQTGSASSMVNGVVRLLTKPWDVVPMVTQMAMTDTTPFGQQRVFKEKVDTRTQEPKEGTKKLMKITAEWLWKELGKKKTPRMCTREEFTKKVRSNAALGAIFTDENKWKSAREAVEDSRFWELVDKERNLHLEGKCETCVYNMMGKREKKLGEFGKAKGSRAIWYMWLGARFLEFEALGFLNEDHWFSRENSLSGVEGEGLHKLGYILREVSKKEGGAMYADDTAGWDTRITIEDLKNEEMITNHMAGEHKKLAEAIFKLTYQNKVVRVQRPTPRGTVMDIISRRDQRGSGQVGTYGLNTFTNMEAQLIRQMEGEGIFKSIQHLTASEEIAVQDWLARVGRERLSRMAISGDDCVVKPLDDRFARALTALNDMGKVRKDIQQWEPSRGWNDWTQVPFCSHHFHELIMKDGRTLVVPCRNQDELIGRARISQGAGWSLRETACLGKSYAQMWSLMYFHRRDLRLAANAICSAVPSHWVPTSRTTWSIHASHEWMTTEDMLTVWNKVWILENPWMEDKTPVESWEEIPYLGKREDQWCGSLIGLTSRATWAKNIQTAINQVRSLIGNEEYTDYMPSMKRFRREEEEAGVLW

| IC50 [1] [µM] | IC50 [2] [µM] | IC50 [5] [µM] | IC50 [6] [µM] | SMILES | also measured |
| --- | --- | --- | --- | --- | --- |
| > 100 | 6.83 | – | – | COc1cc(NS(=O)(=O)c2ccc(NC(=O)/C=C/c3cccc4ccccc34)cc2)nc(OC)n1 | – |
| 19.5 | 2.81 | – | – | O=C(O)COc1ccc(Br)cc1/C=C1\CC/C(=C\c2cc(Br)ccc2OCC(=O)O)C1=O | CC50 at 48 h [3]: > 100 µM; EC50 [4]: > 100 µM |
| 44.5 | 4.42 | – | – | O=C(O)CCC(=O)N1NC(c2c(O)nc3ccc(Cl)cc3c2-c2ccccc2)=C[C@@H]1c1ccc(Br)cc1 | CC50 at 48 h [3]: > 100 µM; EC50 [4]: > 100 µM |
| > 100 | 20.3 | – | – | Cc1cc(/C=N\NC(=O)Nc2ccccc2)c(C)n1-c1cc(C(=O)O)cc(C(=O)O)c1 | – |
| > 100 | 11.9 | – | – | Cc1c(CC(=O)N[C@@H](Cc2c[nH]c3ccc(O)cc23)C(=O)O)c(=O)oc2cc3occ(C(C)(C)C)c3cc12 | – |
| – | – | 25.3 | > 100 | NC(=O)C1=CN(Cc2ccccc2)C=CC1 | – |
| – | – | 9.84 | > 100 | Cc1ccc(C)c(C(=O)C2=C(O)C(=O)N(CCc3ccccc3)[C@@H]2c2ccc(O)cc2)c1 | – |
| – | – | 8.78 | 4.47 | COc1ccc(/C=C2/CN(CCCC(=O)O)C(=O)C2=O)cc1 | CC50 at 48 h [3]: > 100 µM; EC50 [4]: > 100 µM; IC50 [7]: 10.5 µM |
| > 100 | 8.81 | – | – | O=C(N/N=C\c1ccccc1C(=O)O)c1ccc(COc2ccc3ccccc3c2)cc1 | – |
| – | – | 12.8 | > 100 | O=C1C(=O)N(Cc2cccnc2)[C@H](c2cccc(Oc3ccccc3)c2)/C1=C(/O)c1ccco1 | – |
| – | – | 2.91 | > 25 | COc1ccc(CN(CC[C@@H](c2ccccc2)c2ccco2)C(=O)c2ccoc2)cc1 | – |
| > 100 | 12.4 | – | – | O=C(O)COc1ccccc1/C=N\NC(=O)Cc1csc(Nc2cccc(C(F)(F)F)c2)n1 | – |
| – | – | 29.9 | > 100 | O=C(O)c1ccc(S(=O)(=O)c2ccc(C(=O)O)cc2)cc1 | – |
| – | – | 14.3 | 14.3 | O=C(O)c1cnc2c([N+](=O)[O-])cccc2c1O | CC50 at 48 h [3]: > 100 µM; EC50 [4]: > 100 µM |
| – | – | 9.62 | > 100 | Cc1ccccc1COc1ccc(C(=O)[C@@H]2C(=O)C(=O)N(Cc3ccncc3)[C@H]2c2cccc(O)c2)cc1 | – |
| – | – | 21.1 | > 100 | O=S(=O)(Nc1ccccc1)c1cc(S(=O)(=O)Nc2ccccc2)c2cc(O)ccc2c1 | – |

| IC50 [1] [µM] | IC50 [2] [µM] | IC50 [5] [µM] | IC50 [6] [µM] | SMILES | also measured |
| --- | --- | --- | --- | --- | --- |
| 64.2 | 9.28 | – | – | Cc1ccc(Cl)cc1NS(=O)(=O)c1ccc(NS(=O)(=O)c2ccc3ccccc3c2)cc1 | CC50 at 48 h [3]: 22.7 µM; EC50 [4]: 12 µM |
| > 100 | 7.11 | – | – | CCOc1cc(/C=C2\C(=O)N(c3ccc4ccccc4c3)N=C2C)ccc1OCCC(=O)O | – |
| 7.14 | 7.56 | – | – | O=S(=O)(O)c1cccc(NNc2ccc(Nc3ccccc3)cc2)c1 | IC50 [8]: 10.2 µM; IC50 [9]: 7.62 µM; CC50 at 48 h [3]: > 100 µM; EC50 [4]: > 100 µM; IC50 [7]: 10.7 µM |
| – | – | 27.5 | > 100 | COc1ccc2c(c1)C(CC(=O)O)CN2Cc1ccccc1 (stereo unspecified) | – |
| – | – | 27.6 | > 100 | O=C1NC(=O)/C(=C\c2ccc(O)cc2)N1 | – |
| > 100 | 17.6 | – | – | N#Cc1c(NC(=O)c2cccc(S(=O)(=O)Nc3ccc(C(=O)O)cc3)c2)sc2c1CCCC2 | – |
| – | – | 29 | > 100 | O=C(Cn1ccc(=O)[nH]c1=O)Nc1ccc(O)c([N+](=O)[O-])c1 | – |
| > 100 | 14.5 | – | – | O=C(O)c1ccccc1C(=O)Nc1nc(-c2ccc3ccccc3c2)cs1 | – |
| – | – | 4.29 | > 25 | O=C(CCCCC(=O)N/N=C/c1ccc(O)cc1O)N/N=C/c1ccc(O)cc1O | – |
| 4.91 | 4.8 | – | – | O=C(O)c1ccccc1/C=N/NC(=O)c1cc(-c2ccco2)nc2ccccc12 | CC50 at 48 h [3]: > 100 µM; EC50 [4]: > 100 µM; IC50 [7]: 4.34 µM |
| 87.1 | 13.5 | – | – | CCN(CC)c1ccc(/C=N\Nc2ccc(Cl)c(C(=O)O)c2)c(O)c1 | CC50 at 48 h [3]: 75.1 µM; EC50 [4]: 50 µM |
| – | – | 16.1 | > 100 | Cc1cc(C(=O)CSc2nc(N)cc(=O)[nH]2)c(C)n1Cc1ccc2c(c1)OCO2 | – |
| > 100 | 11.3 | – | – | COc1cc(/C=C2/NC(=O)N(Cc3ccc(Cl)cc3Cl)C2=O)ccc1O[C@H](C)C(=O)O | – |
| > 100 | 37.5 | – | – | Cc1ccc(C23CC4CC(CC(C(=O)Nc5cccc(C(=O)O)c5)(C4)C2)C3)cc1 | – |
| > 100 | 7.99 | – | – | O=C(O)c1cccc(NC(=O)c2ccc(CSc3ccc(Br)cc3)cc2)c1 | – |
| > 100 | 13.2 | – | – | COc1cc(CNc2ccc(C(=O)O)cc2)ccc1OCc1ccccc1Cl | – |

| SMILES | IC50 [1] [µM] | IC50 [2] [µM] | IC50 [5] [µM] | IC50 [6] [µM] | also measured |
| --- | --- | --- | --- | --- | --- |
| Cc1cc(O)c2c(c1)C(=O)c1cc(O)cc(O)c1C2=O [EMODIN] | – | – | 16.9 | 79.8 | CC50 at 48 h [3]: 30.7 µM; EC50 [4]: 10.9 µM |
| O=C(c1cccc([N+](=O)[O-])c1)c1no[n+]([O-])c1C(=O)c1cccc([N+](=O)[O-])c1 | – | – | 31.4 | > 100 | – |
